Data: ChEMBL document CHEMBL5346963, “Innovative Strategy toward Mutant CFTR Rescue in Cystic Fibrosis: Design and Synthesis of Thiadiazole Inhibitors of the E3 Ligase RNF5” (J Med Chem, 2023)
Calls of active or inactive are those of the source. Unless noted, the rule behind the calls is not given here.

Tests used:
[1] = Aggregation property of the compound in PBS buffer at pH 7.5 by 1D 1H-NMR analysis; assay type: physicochemical
Method in brief: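 Solubility by 1H 1D NMR and aggregation by WaterLOGSY at 298 K in PBS pH 7.5 with 1 μM ZnCl2, 1 mM DTT, 10% D2O, 1% DMSO-d6. Theoretical concentrations 20, 50 and 100 μM, with 200 μM 4-trifluoromethyl benzoic acid as internal reference. WaterLOGSY: mixing time 1.7 s, relaxation delay 2 s, 256 scans.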

CFBE41o- [2] = assay: Antiproliferative activity against human CFBE41o- cells harbouring CFTR F508del mutant/HS-YFP at 5 uM incubated for 48 hrs; assay type: toxicity, cell-based
Method in brief: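 Cells plated at 5000/well and treated after 6 h with compound (5 μM) or DMSO. Cell-covered area was followed by the YFP signal over 48 h on a high-content imager. Means ± SEM, n = 6. Three independent experiments; ANOVA with Dunnett test.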

CFBE41o- [3] = assay: Induction of autophagy in human CFBE41o- cells harbouring CFTR F508del mutant assessed as increase in number of autophagic vacuoles at 5 uM incubated for 24 hrs by confocal microscopy based analysis; assay type: functional, cell-based
Method in brief: (§1)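 CFBE41o– F508del/HS-YFP cells (50,000/well) were treated 24 h with compound (5 μM), VX-809 (1 μM) or DMSO. SAR405 (2 μM) and torin1 (20 nM) were added near the end of incubation. Cells were then loaded with 50 μM MDC in PBS for 10 min at 37 °C, washed, and imaged. MDC spot number was normalized to control. n = 3; ANOVA with Dunnett test.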

CFBE41o- [4] = assay: Induction of autophagy in human CFBE41o- cells harbouring CFTR F508del mutant assessed as increase in number of autophagic vacuoles at 20 nM incubated for 3 hrs by confocal microscopy based analysis; assay type: functional, cell-based; method in brief: as §1
[5] = molecular target: Cystic fibrosis transmembrane conductance regulator (Homo sapiens, UniProt P13569, F508DEL); assay: Corrector activity at CFTR F508del mutant in human CFBE41o- cells coexpressing HS-YFP incubated for 25 mins by microplate reader based analysis; assay type: cell-based
Cystic fibrosis transmembrane conductance regulator, sequence (P13569 as listed by the source): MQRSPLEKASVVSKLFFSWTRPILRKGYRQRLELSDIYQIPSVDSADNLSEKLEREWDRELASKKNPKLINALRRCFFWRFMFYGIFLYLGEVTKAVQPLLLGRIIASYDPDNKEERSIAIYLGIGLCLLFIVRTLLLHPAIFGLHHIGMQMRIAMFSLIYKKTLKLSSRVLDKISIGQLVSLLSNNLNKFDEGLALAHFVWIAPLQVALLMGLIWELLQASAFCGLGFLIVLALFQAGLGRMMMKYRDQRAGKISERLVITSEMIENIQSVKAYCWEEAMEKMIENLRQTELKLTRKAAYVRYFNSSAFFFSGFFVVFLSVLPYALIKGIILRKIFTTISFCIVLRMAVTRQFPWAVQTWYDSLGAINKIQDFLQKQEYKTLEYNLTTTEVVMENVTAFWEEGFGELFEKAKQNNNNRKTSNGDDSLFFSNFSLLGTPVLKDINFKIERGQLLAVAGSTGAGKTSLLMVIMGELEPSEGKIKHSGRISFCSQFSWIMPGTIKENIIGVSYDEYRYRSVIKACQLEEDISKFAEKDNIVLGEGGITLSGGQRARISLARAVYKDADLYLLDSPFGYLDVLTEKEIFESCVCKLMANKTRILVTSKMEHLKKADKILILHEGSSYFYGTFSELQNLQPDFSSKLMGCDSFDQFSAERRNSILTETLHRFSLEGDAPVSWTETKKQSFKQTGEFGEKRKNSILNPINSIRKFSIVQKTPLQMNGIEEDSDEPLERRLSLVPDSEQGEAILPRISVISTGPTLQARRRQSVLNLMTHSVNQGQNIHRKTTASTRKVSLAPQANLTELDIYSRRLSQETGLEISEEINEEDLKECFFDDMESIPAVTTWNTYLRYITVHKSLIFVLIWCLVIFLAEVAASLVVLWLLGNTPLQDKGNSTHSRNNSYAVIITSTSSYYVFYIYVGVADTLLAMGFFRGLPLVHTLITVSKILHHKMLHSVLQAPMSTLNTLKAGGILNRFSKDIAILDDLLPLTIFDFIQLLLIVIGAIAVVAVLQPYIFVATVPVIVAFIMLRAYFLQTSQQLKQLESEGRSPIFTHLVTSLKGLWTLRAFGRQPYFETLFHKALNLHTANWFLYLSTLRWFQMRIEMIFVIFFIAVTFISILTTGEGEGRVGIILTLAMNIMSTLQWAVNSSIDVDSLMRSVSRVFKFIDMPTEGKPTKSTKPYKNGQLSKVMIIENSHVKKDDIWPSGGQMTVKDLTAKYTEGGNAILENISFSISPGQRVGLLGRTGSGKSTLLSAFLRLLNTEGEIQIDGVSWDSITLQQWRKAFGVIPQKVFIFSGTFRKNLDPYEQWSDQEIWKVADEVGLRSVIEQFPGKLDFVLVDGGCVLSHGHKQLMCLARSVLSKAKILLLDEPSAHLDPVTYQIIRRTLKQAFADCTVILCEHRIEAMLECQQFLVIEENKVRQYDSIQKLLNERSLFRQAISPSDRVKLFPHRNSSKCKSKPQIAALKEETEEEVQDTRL
Method in brief: (§2)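 CFBE41o– cells stably expressing F508del-CFTR and HS-YFP were treated 24 h after seeding; DMSO and VX-809 (1 μM) served as controls. Cells were stimulated 25 min with forskolin (20 μM) plus VX-770 (1 μM). YFP was read for 2 s before and 12 s after iodide injection. Initial slope came from an exponential fit of the final 11 s. Three independent experiments.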

[6] = test system: Cystic fibrosis transmembrane conductance regulator (Homo sapiens), P13569 [F508del]; assay: Corrector activity at CFTR F508del mutant in human CFBE41o- cells assessed as increase in CFTR mutant activity at 5 uM in presence of VX-809 incubated for 24 hrs; assay type: cell-based; method in brief: as §2
Cystic fibrosis transmembrane conductance regulator (Homo sapiens), P13569 [F508del], sequence (P13569 as listed by the source): as above

[7] = test system: Cystic fibrosis transmembrane conductance regulator (Homo sapiens), P13569 [F508del]; assay: Corrector activity at CFTR F508del mutant in human CFBE41o- cells assessed as increase in CFTR mutant activity at 5 uM in presence of VX-445 incubated for 24 hrs; assay type: cell-based; method in brief: as §2
[8] = test system: Cystic fibrosis transmembrane conductance regulator (Homo sapiens), P13569 [F508del]; assay: Corrector activity at CFTR F508del mutant in human CFBE41o- cells assessed as increase in CFTR mutant activity at 5 uM in presence of VX-661/VX-445 incubated for 24 hrs; assay type: cell-based; method in brief: as §2
[9] = test system: Cystic fibrosis transmembrane conductance regulator (Homo sapiens), P13569 [F508del]; assay: Corrector activity at CFTR F508del mutant in human CFBE41o- cells transfected with NT siRNA assessed as increase in CFTR mutant activity at 5 uM incubated for 24 hrs; assay type: cell-based
Method in brief: (§3)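 CFBE41o– F508del/HS-YFP cells were reverse-transfected with 50 nM (final) NT or RNF5 siRNA using lipofectamine 2000. Medium was changed next day, then compounds were given for 24 h at 37 °C. Readout was the YFP iodide-influx assay after forskolin (20 μM) plus VX-770 (1 μM) stimulation.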

[10] = test system: Cystic fibrosis transmembrane conductance regulator (Homo sapiens), P13569 [F508del]; assay: Corrector activity at CFTR F508del mutant in human CFBE41o- cells transfected with NT siRNA assessed as increase in CFTR mutant activity at 5 uM incubated for 24 hrs in presence of VX-661/VX-445; assay type: cell-based; method in brief: as §3
[11] = test system: Cystic fibrosis transmembrane conductance regulator (Homo sapiens), P13569 [F508del]; assay: Corrector activity at CFTR F508del mutant in human CFBE41o- cells transfected with RNF5 siRNA assessed as increase in CFTR mutant activity at 5 uM incubated for 24 hrs; assay type: cell-based; method in brief: as §3
[12] = test system: Cystic fibrosis transmembrane conductance regulator (Homo sapiens), P13569 [F508del]; assay: Corrector activity at CFTR F508del mutant in human CFBE41o- cells transfected with RNF5 siRNA assessed as increase in CFTR mutant activity at 5 uM incubated for 24 hrs in presence of VX-661/VX-445; assay type: cell-based; method in brief: as §3
[13] = test system: Cystic fibrosis transmembrane conductance regulator (Homo sapiens), P13569 [F508del]; assay: Corrector activity at CFTR F508del mutant in human CFBE41o- cells assessed as rescue of CFTR mutant at 5 uM incubated for 24 hrs in presence of VX661/VX-445 by Western blot analysis; assay type: cell-based
[14] = test system: Cystic fibrosis transmembrane conductance regulator (Homo sapiens), P13569 [F508del]; assay: Corrector activity at CFTR F508del mutant in human CFBE41o- cells assessed as appearance of CFTR mutant forms at 5 uM incubated for 24 hrs in presence of MG-132 by Western blot analysis; assay type: cell-based
Method in brief: (§4)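 Confluent CFBE41o– F508del cells were treated 24 h, with MG-132 (10 μM) or DMSO in the last 4 h. Lysate (600 μg protein) was immunoprecipitated with rabbit anti-CFTR (2 μg, 1 h RT) and protein A/G beads, then eluted reducing. Samples ran on 4–15% gradient SDS-PAGE and were western blotted. Bands were read by chemiluminescence, with densitometry of ubiquitylated CFTR.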

[15] = test system: Cystic fibrosis transmembrane conductance regulator (Homo sapiens), P13569 [F508del]; assay: Corrector activity at CFTR F508del mutant in human CFBE41o- cells assessed as decrease in accumulation of ubiquitylated CFTR at 5 uM incubated for 24 hrs in presence of VX-661/VX-445 by Western blot analysis; assay type: cell-based; method in brief: as §4
CFBE41o- [16] = assay: Induction of apoptosis in human CFBE41o- cells assessed as increase in apoptosis at 1 uM incubated for 24 hrs by Hoechst 33342 and propidium iodide staining based analysis; assay type: toxicity, cell-based
Method in brief: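 Cells were plated at 10,000/well and treated after 6 h with compound (5, 20, 100 μM), VX-809 (1 μM), MG132 (50 μM) or DMSO for 24 h. Hoechst 33342 counted total nuclei and propidium iodide counted apoptotic nuclei, by high-content imaging. Means ± SEM; ANOVA with Dunnett test.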

CFBE41o- [17] = assay: Induction of autophagy in human CFBE41o- cells harbouring CFTR F508del mutant assessed as increase in number of autophagic vacuoles at 2 uM incubated for 3 hrs by confocal microscopy based analysis; assay type: functional, cell-based; method in brief: as §1

With `Cc1ns/c(=N\C(=N\c2ccncc2)c2ccccc2)n1Cc1ccccc1` the Activity [1] was “Not Active”.
With `Cc1ns/c(=N\C(=N\c2ccccc2)c2ccccc2)n1Cc1ccc(Br)cc1` the Activity (CFBE41o- [2]) was “Non-Toxic” and the Activity (CFBE41o- [3]) was “Active”.
In the case of `Cc1ns/c(=N\C(=N\c2ccccc2)c2ccccc2)n1Cc1ccc(Cl)cc1`, the Activity (CFBE41o- [2]) is reported as “Non-Toxic”.
For `Cc1ns/c(=N\C(=N\c2ccccc2)c2ccccc2)n1Cc1cccc(F)c1`, the Activity (CFBE41o- [2]) was “Non-Toxic”.
With `CCC(=O)N1CCN(c2ccc(-n3c(=O)ccc4cnc5ccc(-c6cnc7ccccc7c6)cc5c43)cc2C(F)(F)F)CC1` the Activity (CFBE41o- [4]) was “Active”.
In the case of `Cc1cccc(Cn2c(C)ns/c2=N\C(=N\c2ccccc2)c2ccccc2)c1`, the Activity (CFBE41o- [2]) is reported as “Non-Toxic”.
For `COc1cccc(Cn2c(C)ns/c2=N\C(=N\c2ccccc2)c2ccccc2)c1`, the Activity [1] was “Not Active”, the Activity (CFBE41o- [2]) was “Non-Toxic” and the Activity (CFBE41o- [3]) was “Active”. For the same compound, the EC50 [5] was 1200 nM, the Activity [6] was “Active” and the Activity [7] was “Active”. The Activity [8] was “Active”, the Activity [9] was “Active” and the Activity [10] was “Active”. For the same compound, the Activity [11] was “inactive”, the Activity [12] was “inactive” and the Activity [13] was “Active”. The Activity [14] was “inactive” and the Activity [15] was “Active”.
For `CCOc1cccc(Cn2c(C)ns/c2=N\C(=N\c2ccccc2)c2ccccc2)c1`, the Activity (CFBE41o- [2]) was “Non-Toxic”.
For `CNc1cccc(Cn2c(C)ns/c2=N\C(=N\c2ccccc2)c2ccccc2)c1`, the Activity (CFBE41o- [2]) was “Non-Toxic” and the Activity (CFBE41o- [3]) was “Active”.
With `Cc1ns/c(=N\c2ccccn2)n1Cc1ccccc1` the Activity [1] was “Not Active”.
In the case of `Cc1ccccc1Cn1c(C)ns/c1=N\C(=N\c1ccccc1)c1ccccc1`, the Activity (CFBE41o- [2]) is reported as “Non-Toxic”.
In the case of `Cc1ccc(Cn2c(C)ns/c2=N\C(=N\c2ccccc2)c2ccccc2)cc1`, the Activity (CFBE41o- [2]) is reported as “Non-Toxic”.
For `Cc1ccc(NC(=O)C2(c3ccc4c(c3)OC(F)(F)O4)CC2)nc1-c1cccc(C(=O)O)c1` [LUMACAFTOR], the Activity (CFBE41o- [2]) was “Non-Toxic” and the Activity (CFBE41o- [16]) was “Toxic”.
With `C[C@@H]1COCCN1c1cc(=O)n2c(n1)N(Cc1cncc(Cl)c1)[C@H](C(F)(F)F)CC2` the Activity (CFBE41o- [17]) was “inactive”.
